# In ChEMBL document CHEMBL5724801, “EUbOPEN Chemogenomics Library - Multiplex” (2024):
# Where “and” joins values, the source holds several entries; their conditions need not be identical. Equal entries are not always repeated.
# Assays:
# Fibroblast = assay: Multiplex assay against human fibroblast; format: toxicity, cell-based
# How it was run: (§1)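 With compound added, live cells were imaged on a CQ1 microscope at 37°C and 5% CO2; staining with Hoechst33342, BioTracker Green Microtubule Cytoskeleton Dye, MitoTracker Red and Annexin V Alexa Fluor 680 had been done at seeding. The CellPathfinder machine-learning gating scheme split cells into Hoechst high-intensity objects or normal cells, normal cells into healthy, pyknosed or fragmented nuclei, and pyknosed cells into mitotic or apoptotic. The tubulin, mitochondrial-mass and membrane-permeability phenotypes are per cents of healthy-nucleus cells.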
# HEK-293T = assay: Multiplex assay against HEK293T; format: toxicity, cell-based; conditions: human; how it was run: as §1
# [1] = 12 h, 1 µM, compound concentration 1 uM
# [2] = 12 h, 10 µM, compound concentration 10 uM
# [3] = 24 h, 1 µM, compound concentration 1 uM
# [4] = 24 h, 10 µM, compound concentration 10 uM
# [5] = 48 h, 1 µM, compound concentration 1 uM
# [6] = 48 h, 10 µM, compound concentration 10 uM
smiles,measurement,setting,value
Cl.Cl.N#Cc1ccc(O[C@@H]2c3ccccc3C[C@H]2N2CCC[C@@H](N)C2)c(Cl)c1,Population Apoptotic (%),Fibroblast; [1],13.21% and 14.29%
same,Population Fragmented Nuclei (%),Fibroblast; [1],8.33% and 10.47%
same,Population Healthy Nuclei (%),Fibroblast; [1],57.69% and 74.87%
same,Population Hoechst High Intensity Objects (%),Fibroblast; [1],0%
same,Population Membrane Permeable-Phenotype (%),Fibroblast; [1],6.67% and 4.9%
same,Population Mitochondria Different-Phenotype (%),Fibroblast; [1],20% and 19.58%
same,Population Mitotic Cells (%),Fibroblast; [1],86.79% and 85.71%
same,Population Normal (%),Fibroblast; [1],100%
same,Population Pyknosed Nuclei (%),Fibroblast; [1],33.97% and 14.66%
same,Population Tubulin-Different-Phenotype (%),Fibroblast; [1],35.56% and 58.04%
same,Total Cell Count,Fibroblast; [1],156 and 191
same,Population Apoptotic (%),Fibroblast; [2],14.81% and 27.63%
same,Population Fragmented Nuclei (%),Fibroblast; [2],18.93% and 7.94%
same,Population Healthy Nuclei (%),Fibroblast; [2],49.11% and 64.62%
same,Population Hoechst High Intensity Objects (%),Fibroblast; [2],0%
same,Population Membrane Permeable-Phenotype (%),Fibroblast; [2],3.61% and 6.15%
same,Population Mitochondria Different-Phenotype (%),Fibroblast; [2],62.65% and 43.58%
same,Population Mitotic Cells (%),Fibroblast; [2],85.19% and 72.37%
same,Population Normal (%),Fibroblast; [2],100%
same,Population Pyknosed Nuclei (%),Fibroblast; [2],31.95% and 27.44%
same,Population Tubulin-Different-Phenotype (%),Fibroblast; [2],78.31% and 88.83%
same,Total Cell Count,Fibroblast; [2],169 and 277
same,Population Fragmented Nuclei (%),Fibroblast; [3],6.79% and 14.63%
same,Population Healthy Nuclei (%),Fibroblast; [3],62.35% and 76.59%
same,Population Hoechst High Intensity Objects (%),Fibroblast; [3],0%
same,Population Membrane Permeable-Phenotype (%),Fibroblast; [3],4.95% and 3.18%
same,Population Mitochondria Different-Phenotype (%),Fibroblast; [3],18.81% and 13.38%
same,Population Mitotic Cells (%),Fibroblast; [3],98% and 77.78%
same,Population Normal (%),Fibroblast; [3],100%
same,Population Tubulin-Different-Phenotype (%),Fibroblast; [3],36.63% and 57.32%
same,Total Cell Count,Fibroblast; [3],162 and 205
same,Population Apoptotic (%),Fibroblast; [4],29.27% and 37.5%
same,Population Fragmented Nuclei (%),Fibroblast; [4],11.58% and 4.05%
same,Population Healthy Nuclei (%),Fibroblast; [4],66.84% and 78.5%
same,Population Hoechst High Intensity Objects (%),Fibroblast; [4],0%
same,Population Membrane Permeable-Phenotype (%),Fibroblast; [4],2.36% and 3.17%
same,Population Mitochondria Different-Phenotype (%),Fibroblast; [4],70.08% and 55.16%
same,Population Mitotic Cells (%),Fibroblast; [4],70.73% and 62.5%
same,Population Normal (%),Fibroblast; [4],100%
same,Population Pyknosed Nuclei (%),Fibroblast; [4],21.58% and 17.45%
same,Population Tubulin-Different-Phenotype (%),Fibroblast; [4],85.83% and 88.1%
same,Total Cell Count,Fibroblast; [4],190 and 321
same,Population Apoptotic (%),Fibroblast; [5],20% and 38.89%
same,Population Fragmented Nuclei (%),Fibroblast; [5],13.79% and 11.43%
same,Population Healthy Nuclei (%),Fibroblast; [5],78.82% and 80%
same,Population Hoechst High Intensity Objects (%),Fibroblast; [5],0%
same,Population Membrane Permeable-Phenotype (%),Fibroblast; [5],1.88% and 1.79%
same,Population Mitochondria Different-Phenotype (%),Fibroblast; [5],16.88% and 10.12%
same,Population Mitotic Cells (%),Fibroblast; [5],80% and 61.11%
same,Population Normal (%),Fibroblast; [5],100%
same,Population Pyknosed Nuclei (%),Fibroblast; [5],7.39% and 8.57%
same,Population Tubulin-Different-Phenotype (%),Fibroblast; [5],32.5% and 59.52%
same,Total Cell Count,Fibroblast; [5],203 and 210
same,Population Apoptotic (%),Fibroblast; [6],37.5% and 50%
same,Population Healthy Nuclei (%),Fibroblast; [6],75.86% and 86.13%
same,Population Hoechst High Intensity Objects (%),Fibroblast; [6],0%
same,Population Membrane Permeable-Phenotype (%),Fibroblast; [6],0.57% and 3.37%
same,Population Mitochondria Different-Phenotype (%),Fibroblast; [6],42.61% and 26.22%
same,Population Mitotic Cells (%),Fibroblast; [6],62.5% and 50%
same,Population Normal (%),Fibroblast; [6],100%
same,Population Pyknosed Nuclei (%),Fibroblast; [6],3.45% and 7.1%
same,Population Tubulin-Different-Phenotype (%),Fibroblast; [6],79.55% and 86.89%
same,Total Cell Count,Fibroblast; [6],232 and 310
same,Population Apoptotic (%),HEK-293T; [1],8.75% and 10.31%
same,Population Fragmented Nuclei (%),HEK-293T; [1],2.35% and 6.14%
same,Population Hoechst High Intensity Objects (%),HEK-293T; [1],0%
same,Population Membrane Permeable-Phenotype (%),HEK-293T; [1],1.16% and 0%
same,Population Mitochondria Different-Phenotype (%),HEK-293T; [1],36.63% and 30%
same,Population Mitotic Cells (%),HEK-293T; [1],91.25% and 89.69%
same,Population Normal (%),HEK-293T; [1],100%
same,Population Pyknosed Nuclei (%),HEK-293T; [1],47.06% and 85.09%
same,Population Tubulin-Different-Phenotype (%),HEK-293T; [1],26.16% and 50%
same,Total Cell Count,HEK-293T; [1],340 and 114
same,Population Apoptotic (%),HEK-293T; [2],22.15% and 32.8%
same,Population Fragmented Nuclei (%),HEK-293T; [2],4.33% and 4.76%
same,Population Healthy Nuclei (%),HEK-293T; [2],27.27% and 10.2%
same,Population Hoechst High Intensity Objects (%),HEK-293T; [2],0.86% and 0%
same,Population Membrane Permeable-Phenotype (%),HEK-293T; [2],0% and 13.33%
same,Population Mitochondria Different-Phenotype (%),HEK-293T; [2],28.57% and 33.33%
same,Population Mitotic Cells (%),HEK-293T; [2],77.85% and 67.2%
same,Population Normal (%),HEK-293T; [2],99.14% and 100%
same,Population Pyknosed Nuclei (%),HEK-293T; [2],68.4% and 85.03%
same,Population Tubulin-Different-Phenotype (%),HEK-293T; [2],71.43% and 93.33%
same,Total Cell Count,HEK-293T; [2],233 and 147
same,Population Apoptotic (%),HEK-293T; [3],26.62% and 47.67%
same,Population Fragmented Nuclei (%),HEK-293T; [3],1.19% and 8.11%
same,Population Hoechst High Intensity Objects (%),HEK-293T; [3],0.2% and 0%
same,Population Membrane Permeable-Phenotype (%),HEK-293T; [3],2.03% and 0%
same,Population Mitochondria Different-Phenotype (%),HEK-293T; [3],30.14% and 50%
same,Population Mitotic Cells (%),HEK-293T; [3],73.38% and 52.33%
